Data on three molecules can be found in ChEMBL document CHEMBL1811860, “Synthesis and inhibitory activity of sialic acid derivatives targeted at viral sialate-O-acetylesterases” (Eur J Med Chem, 2011).

Assay [1] in a line: Inhibition of SDAV GFP-tagged 9-SOAE expressed in Sf9 cells assessed as inhibition of hydrolysis of pNPA at 0.1 mM. Conditions: Rat sialodacryoadenitis coronavirus. An outline of the steps:
(§1)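 EGFP-fused haemagglutinin-esterase was made in serum-free Sf9 cultures via recombinant baculovirus and recovered from supernatant by ultracentrifugation (1.5 h, 4 °C). It was preincubated with sialoside for 30 min at room temperature. pNPA (10 µl of 100 mM acetonitrile stock) was added in PBS pH 7.4 to 1 ml, and A400 was followed. Read-out was % inhibition of pNPA hydrolysis.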

Assay [2] can be described thus: Inhibition of MHV S 4-SOAE expressed in Sf9 cells assessed as inhibition of hydrolysis of pNPA at 0.1 mM. Conditions: Murine coronavirus.
Assay [3] is described as follows: Inhibition of MHV S 4-SOAE expressed in Sf9 cells assessed as inhibition of hydrolysis of pNPA at 1 mM. The conditions noted are these: Murine coronavirus.
Assay [4] can be described thus: Inhibition of SDAV GFP-tagged 9-SOAE expressed in Sf9 cells assessed as inhibition of hydrolysis of pNPA at 5 mM. The conditions noted are these: Rat sialodacryoadenitis coronavirus. The procedure, abridged: as §1
Assay [5] can be described thus: Inhibition of SDAV GFP-tagged 9-SOAE expressed in Sf9 cells assessed as inhibition of hydrolysis of pNPA at 1 mM. Conditions: Rat sialodacryoadenitis coronavirus. An outline of the steps:
as §1

Assay [6] can be described thus: Inhibition of SDAV GFP-tagged 9-SOAE expressed in Sf9 cells assessed as inhibition of hydrolysis of pNPA at 0.5 mM. Conditions: Rat sialodacryoadenitis coronavirus. The procedure, abridged:
as §1

A short description of assay [7]: Inhibition of MHV S 4-SOAE expressed in Sf9 cells assessed as inhibition of hydrolysis of pNPA at 0.5 mM. The conditions noted are these: Murine coronavirus.
A short description of assay [8]: Inhibition of MHV S 4-SOAE expressed in Sf9 cells assessed as inhibition of hydrolysis of pNPA at 5 mM. Conditions: Murine coronavirus.
Assay [9] is described as follows: Inhibition of influenza C virus 9-SOAE assessed as inhibition of hydrolysis of pNPA. An outline of the steps:
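Esterase came from whole virions purified by ultracentrifugation through a 20% sucrose cushion (1.5 h, 4 °C) and resuspended in PBS pH 7.4. Enzyme was preincubated with sialoside for 30 min at room temperature. pNPA (10 µl of 100 mM acetonitrile stock) was then added in PBS pH 7.4 to 1 ml, and A400 was monitored. Read-out was % inhibition of pNPA hydrolysis.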

Assay [10] in a line: Inhibition of Bovine coronavirus […] assessed as inhibition of hydrolysis of pNPA at 1 mM. Conditions: Sf9.
The nature of assay [11]: Inhibition of recombinant influenza C virus C/Cal/78 GFP-tagged 9-SOAE expressed in Sf9 cells assessed as inhibition of hydrolysis of pNPA at 0.5 mM. The procedure, abridged: as §1
The nature of assay [12]: Inhibition of Bovine coronavirus 9-SOAE expressed in Sf9 cells assessed as inhibition of hydrolysis of pNPA at 0.5 mM.
Assay [13] is described as follows: Inhibition of Bovine coronavirus 9-SOAE expressed in Sf9 cells assessed as inhibition of hydrolysis of pNPA at 2 mM.
A short description of assay [14]: Inhibition of Influenza C virus C/JJ/50 9-SOAE expressed in Sf9 cells assessed as inhibition of hydrolysis of pNPA at 1 mM.
Assay [15] is described as follows: Inhibition of recombinant influenza C virus C/Cal/78 GFP-tagged 9-SOAE expressed in Sf9 cells assessed as inhibition of hydrolysis of pNPA at 2 mM. The procedure, abridged:
as §1

Assay [16] is described as follows: Inhibition of recombinant influenza C virus C/Cal/78 GFP-tagged 9-SOAE expressed in Sf9 cells assessed as inhibition of Neu5,9Ac2 hydrolysis at 1 mM by fluorimetric HPLC analysis. The procedure, abridged: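 Baculovirus/Sf9-expressed EGFP fusion (10 mU) was preincubated with 1 mM sialoside in PBS pH 7.4 for 30 min at room temperature. Free O-acetylated sialic acid or bovine submandibular mucin (10 µg) was then added and incubated at 37 °C for 20–240 min. Mucin samples were hydrolysed in 2 M propionic acid (80 °C, 2 h). Sialic acids were analysed by reverse-phase HPLC with fluorimetric detection.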

Assay [17] in a line: Inhibition of recombinant influenza C virus C/Cal/78 GFP-tagged 9-SOAE expressed in Sf9 cells assessed as inhibition of hydrolysis of pNPA at 1 mM. An outline of the steps: as §1
Assay [18] is described as follows: Inhibition of recombinant influenza C virus C/Cal/78 GFP-tagged 9-SOAE expressed in Sf9 cells assessed as inhibition of hydrolysis of pNPA at 5 mM. An outline of the steps: as §1

For orientation: inhibition means how much of the control response was suppressed. For orientation: Ki means the equilibrium dissociation constant of an inhibitor or competing ligand from its target.

On to `C=CCO[C@]1(C(=O)O)C[C@H](OC)[C@@H](NC(C)=O)[C@H]([C@H](O)[C@H](O)CO)O1`, for which the inhibition in [1] turned out to be 2.13%; in assay [2], 4%; in assay [3], 8.31%; in assay [4], 8.73%; in assay [5], 0.51%; in [6] it was 2.56%. Further, the inhibition in assay [7] stood at 0%; in assay [8], 7.73%.
Turning to “((2S,4S,5R,6R)-5-acetamido-6-((1R,2R)-3-acetamido-1,2-dihydroxypropyl)-2-carboxy-4-hydroxytetrahydro-2H-pyran-2-ylthio)(methyl)mercury”, in assay [9], the inhibition constant Ki is 4.2 mM.
With `C=CCO[C@]1(C(=O)O)C[C@H](O)[C@@H](NC(C)=O)[C@H]([C@H](O)[C@H](O)COC)O1`, the inhibition in assay [10] is 9%; in assay [11], 22.9%; in assay [12], 2.86%; in assay [13] it was less than 0%; in [14], 8.63%; in assay [15], 33%. Also, the inhibition is 10% in assay [16], 22.4% in assay [17] and 85.8% in assay [18].
